Here are results for six molecules from ChEMBL document CHEMBL5252518, “Correlation of in Situ Oxazolidine Formation with Highly Synergistic Cytotoxicity and DNA Cross-Linking in Cancer Cells from Combinations of Doxorubicin and Formaldehyde” (J Med Chem, 2016).

Data set [1] deals with NCI/ADR-RES. As to the kind of experiment: Cytotoxicity against doxorubicin-resistant human NCI/ADR-RES cells assessed as inhibition of cell growth incubated for 3 hrs by crystal violet staining assay. Type of data set: functional, cell-based.
A short description of data set [2]: Half life of compound. The format is physicochemical.
For data set [3], the system named is NCI/ADR-RES. As to the kind of experiment: Cytotoxicity against doxorubicin-resistant human NCI/ADR-RES cells assessed as fold change in IC50 incubated for 3 hrs in presence of pig liver esterase by crystal violet staining assay relative to Doxsaliform. Type of data set: functional.
Data set [4] relates to NCI/ADR-RES. As to the kind of experiment: Cytotoxicity against doxorubicin-resistant human NCI/ADR-RES cells assessed as inhibition of cell growth incubated for 3 hrs in presence of pig liver esterase by crystal violet staining assay. The format is functional, cell-based.
The nature of data set [5]: Prodrug conversion in pig liver assessed as esterase-mediated Doxazolidine formation by measuring its half life at 1 uM by HPLC analysis. Type of data set: ADME, tissue-based, Sus scrofa.
For data set [6], the system named is NCI/ADR-RES. As to the kind of experiment: Cytotoxicity against doxorubicin-resistant human NCI/ADR-RES cells assessed as fold change in IC50 incubated for 3 hrs in presence of pig liver esterase by crystal violet staining assay. The format is functional.
In data set [7] the test system is MIA PaCa-2. As to the kind of experiment: Cytotoxicity against doxorubicin-sensitive human MIA PaCa-2 cells assessed as inhibition of cell growth incubated for 30 mins by crystal violet staining assay. Particulars: MIA PaCa-2, 0.5 h.
Data set [8] is described as follows: Genotoxicity in doxorubicin-resistant human NCI/ADR-RES cells assessed as increase in tail DNA density at 10 uM incubated for 90 mins by comet assay. Type of data set: toxicity, cell-based. Particulars: 1.5 h. Put shortly: (§1)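 Alkaline single-cell gel electrophoresis (comet) assay. A bulk population of cells was trypsinized, then split into treatment groups and treated in suspension for 90 min. After the drug was removed, cells were promptly embedded in agarose, lysed and electrophoresed under alkaline conditions. Gels were then stained, and the stain density in the comet tail was scored as DNA strand-break content.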

Data set [9] relates to DNA. As to the kind of experiment: Induction of DNA (unknown origin) expressed in Escherichia coli DH5alpha interstrand cross-linking assessed as inhibition of NotI-induced DNA digestion at 1.5 to 8 uM incubated for 30 mins by agarose gel electrophoresis based restriction endonuclease digestion assay. Type of data set: functional. Particulars: dose 1.5-8 µM.
Data set [10] in a line: Genotoxicity in doxorubicin-sensitive human MIA PaCa-2 cells assessed as increase in tail DNA density at 10 uM incubated for 90 mins by comet assay. Type of data set: toxicity, cell-based. Particulars: mia paca-2, 1.5 h. Put shortly:
as §1

Data set [11] can be described thus: Genotoxicity in doxorubicin-resistant human NCI/ADR-RES cells assessed as increase in tail DNA density at 250 uM incubated for 90 mins by comet assay. Particulars: 1.5 h. Type of data set: toxicity, cell-based. The method in brief:
as §1

The nature of data set [12]: Genotoxicity in doxorubicin-sensitive human MIA PaCa-2 cells assessed as increase in tail DNA density at 250 uM incubated for 90 mins by comet assay. The format is toxicity, cell-based. Particulars: mia paca-2, 1.5 h. Put shortly: as §1
The subject of data set [13] is DNA. As to the kind of experiment: Induction of DNA (unknown origin) expressed in Escherichia coli DH5alpha interstrand cross-linking assessed as inhibition of NdeI-induced DNA digestion at 1.5 to 8 uM incubated for 30 mins by agarose gel electrophoresis based restriction endonuclease digestion assay. The format is functional. Particulars: dose 1.5-8 µM.
Data set [14] concerns MIA PaCa-2. As to the kind of experiment: Cytotoxicity against doxorubicin-sensitive human MIA PaCa-2 cells assessed as inhibition of cell growth incubated for 90 mins by crystal violet staining assay. Type of data set: functional, cell-based. Particulars: MIA PaCa-2, 1.5 h.
Data set [15] deals with NCI/ADR-RES. As to the kind of experiment: Cytotoxicity against doxorubicin-resistant human NCI/ADR-RES cells assessed as inhibition of cell growth incubated for 90 mins by crystal violet staining assay. The format is functional, cell-based. Particulars: 1.5 h.
For data set [16], the system named is DNA. As to the kind of experiment: Induction of DNA interstrand cross-linking in hydrogen peroxide induced human NCI/ADR-RES cells assessed as decrease in comet tail density at 10 uM incubated for 90 mins by comet assay. The format is functional, cell-based.
The subject of data set [17] is NCI/ADR-RES. As to the kind of experiment: Synergistic cytotoxicity against doxorubicin-resistant human NCI/ADR-RES cells assessed as fold change in IC50 incubated for 90 mins in presence of formaldehyde by crystal violet staining assay. Particulars: 1.5 h.
For data set [18], the system named is NCI/ADR-RES. As to the kind of experiment: Synergistic cytotoxicity against doxorubicin-resistant human NCI/ADR-RES cells assessed as fold change in IC50 incubated for 30 mins in presence of formaldehyde by crystal violet staining assay. Particulars: 0.5 h.
Data set [19] is described as follows: Genotoxicity in doxorubicin-sensitive human MIA PaCa-2 cells assessed as increase in DNA damage at 100 uM incubated for 90 mins by comet assay. Type of data set: toxicity, cell-based. Particulars: mia paca-2, 1.5 h. The method in brief:
(§2)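 Cells were trypsinized as one bulk population, split into treatment groups and drug-treated in suspension for 90 min. They were then promptly embedded in agarose, lysed and electrophoresed under alkaline conditions (alkaline single-cell gel electrophoresis). After staining, DNA strand breaks were scored as comet tail stain density.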

Data set [20] relates to NCI/ADR-RES. As to the kind of experiment: Induction of DNA damage in hydrogen peroxide induced human NCI/ADR-RES cells assessed as increase in comet tail density at 100 uM incubated for 90 mins by comet assay. Type of data set: functional, cell-based.
Data set [21] relates to MIA PaCa-2. As to the kind of experiment: Synergistic cytotoxicity against doxorubicin-sensitive human MIA PaCa-2 cells assessed as combination index incubated for 90 mins in presence of formaldehyde by crystal violet staining assay. Type of data set: functional. Particulars: 1.5 h.
The subject of data set [22] is NCI/ADR-RES. As to the kind of experiment: Synergistic cytotoxicity against doxorubicin-resistant human NCI/ADR-RES cells assessed as fold change in IC50 incubated for 90 mins in presence of formaldehyde low concentration by crystal violet staining assay. Particulars: 1.5 h.
Data set [23] relates to NCI/ADR-RES. As to the kind of experiment: Synergistic cytotoxicity against doxorubicin-resistant human NCI/ADR-RES cells assessed as combination index incubated for 90 mins in presence of formaldehyde by crystal violet staining assay. Particulars: 1.5 h.
The subject of data set [24] is NCI/ADR-RES. As to the kind of experiment: Cytotoxicity against doxorubicin-resistant human NCI/ADR-RES cells assessed as inhibition of cell growth incubated for 30 mins by crystal violet staining assay. Type of data set: functional, cell-based. Particulars: 0.5 h.
The test system of data set [25] is MIA PaCa-2. As to the kind of experiment: Synergistic cytotoxicity against doxorubicin-sensitive human MIA PaCa-2 cells assessed as fold change in IC50 incubated for 90 mins in presence of formaldehyde by crystal violet staining assay. Type of data set: functional. Particulars: 1.5 h.
Data set [26] is described as follows: Genotoxicity in doxorubicin-resistant human NCI/ADR-RES cells assessed as increase in DNA damage at 100 uM incubated for 90 mins by comet assay. Type of data set: toxicity, cell-based. Particulars: 1.5 h. The method in brief: as §2
Data set [27] has as its system MIA PaCa-2. As to the kind of experiment: Synergistic cytotoxicity against doxorubicin-sensitive human MIA PaCa-2 cells assessed as cell survival incubated for 90 mins in presence of formaldehyde by crystal violet staining assay. The format is functional. Particulars: 1.5 h.
Data set [28] relates to MIA PaCa-2. As to the kind of experiment: Synergistic cytotoxicity against doxorubicin-sensitive human MIA PaCa-2 cells assessed as inhibition of cell growth incubated for 90 mins in presence of formaldehyde by crystal violet staining assay. The format is functional, cell-based. Particulars: MIA PaCa-2, 1.5 h.
Data set [29] has as its system MIA PaCa-2. As to the kind of experiment: Synergistic cytotoxicity against doxorubicin-sensitive human MIA PaCa-2 cells assessed as inhibition of cell growth incubated for 90 mins in presence of epirubicin by crystal violet staining assay. Particulars: MIA PaCa-2, 1.5 h.

The structures appear in SMILES notation. Calls of active or inactive are those of the source. The calls are words filed in the database; no cut-off is given here.

Take `COc1cccc2c1C(=O)c1c(O)c3c(c(O)c1C2=O)C[C@@](O)(C(=O)CO)C[C@@H]3O[C@H]1C[C@H](NCNC(=O)c2ccccc2O)[C@H](O)[C@H](C)O1`: the IC50 in the data set with NCI/ADR-RES [1] is 800000 nM. In data set [2], this molecule showed a half-life of 57 min.

Consider `CCCCCOC(=O)Nc1ccc(COC(=O)N2CO[C@@H]3[C@H](C)O[C@@H](O[C@H]4C[C@](O)(C(=O)CO)Cc5c(O)c6c(c(O)c54)C(=O)c4c(OC)cccc4C6=O)C[C@@H]32)cc1`, for which the “fold change (FC)” value in the data set on NCI/ADR-RES [3] is given as 25; in the data set on NCI/ADR-RES [6], 30. The IC50 was found to be 3 nM in the data set on NCI/ADR-RES [4] and 2000 nM with NCI/ADR-RES [1]. Moreover, in data set [5], the t1/2 turned out to be 24 min.

For `COc1cccc2c1C(=O)c1c(O)c3c(c(O)c1C2=O)C[C@@](O)(C(=O)CO)C[C@@H]3O[C@H]1C[C@@H]2NCO[C@@H]2[C@H](C)O1` [DOXAZOLIDINE], the IC50 in the data set with MIA PaCa-2 [7] was 51000 nM; in the data set on MIA PaCa-2 [14] (read-out: IC50), 22 nM; in the data set on MIA PaCa-2 [14] (read-out: pIC50 (converted)), 20 nM; in the data set on NCI/ADR-RES [15] (read-out: IC50), 48 nM; in the data set with NCI/ADR-RES [15] (read-out: pIC50 (converted)), 50.1 nM. In addition, the Activity entry in data set [8], in [10], in [11] and in [12] was “Non-Toxic” throughout. Moreover, the outcome with DNA [9], in the data set with DNA [13] and in the data set with DNA [16] was Active.

As to `COc1cccc2c1C(=O)c1c(O)c3c(c(O)c1C2=O)C[C@@](O)(C(=O)CO)C[C@@H]3O[C@H]1C[C@H](N)[C@H](O)[C@H](C)O1` [DOXORUBICIN], the IC50 is 4000 nM in the data set with MIA PaCa-2 [7]; 66000 nM in the data set with MIA PaCa-2 [14] (read-out: IC50); 63100 nM in the data set on MIA PaCa-2 [14] (read-out: pIC50 (converted)); 620 nM in the data set on NCI/ADR-RES [15] (read-out: IC50); 617 nM with NCI/ADR-RES [15] (read-out: pIC50 (converted)); 220000 nM in the data set on NCI/ADR-RES [24]. In addition, the “fold change (FC)” value is 55 with NCI/ADR-RES [17], 9 with NCI/ADR-RES [18], 2.5 with NCI/ADR-RES [22] and 3.5 in the data set on MIA PaCa-2 [25]. The result in the data set with DNA [9], in the data set with NCI/ADR-RES [20] and in the data set on DNA [13] was Active. In addition, the figures for the Activity entry (in data set [19]; in data set [26]; in the data set on MIA PaCa-2 [27]) were “Toxic”, “Toxic” and 75%, respectively. The CI in the data set with MIA PaCa-2 [21] is recorded as 0.4; with NCI/ADR-RES [23] it was 0.02.

As for `COc1cccc2c1C(=O)c1c(O)c3c(c(O)c1C2=O)C[C@@](O)(C(=O)CO)C[C@@H]3O[C@H]1C[C@H](N)[C@@H](O)[C@H](C)O1` [EPIRUBICIN], the Activity entry in [19] and in data set [26] was “Toxic” in each case. For the same molecule, the result in the data set with NCI/ADR-RES [20] was Active. Besides, the IC50 with MIA PaCa-2 [28] is 500 nM; with MIA PaCa-2 [14] (read-out: IC50), over 100000 nM; in the data set with NCI/ADR-RES [15] (read-out: IC50) it was 630 nM; with NCI/ADR-RES [15] (read-out: pIC50 (converted)) it was 631 nM.

In the case of `C=O` [FORMALDEHYDE], the IC50 with MIA PaCa-2 [29] is 500 nM; in the data set on MIA PaCa-2 [14] (read-out: IC50) it was 610000 nM; in the data set on MIA PaCa-2 [14] (read-out: pIC50 (converted)), 631000 nM; in the data set with NCI/ADR-RES [15] (read-out: IC50), 530000 nM; in the data set on NCI/ADR-RES [15] (read-out: pIC50 (converted)) it was 501000 nM; in the data set with NCI/ADR-RES [24], 600000 nM.
